Results on 24 compounds are retold here after ChEMBL document CHEMBL3853349, “Diversity-Oriented Synthesis as a Strategy for Fragment Evolution against GSK3β” (ACS Med Chem Lett, 2016).

In experiment [1] the target is T1, Glycogen synthase kinase-3 beta (Homo sapiens, UniProt P49841). Nature of the experiment: Binding affinity to GSK-3 beta (unknown origin) assessed as assessed as thermal shift at 2.5 mM by differential scanning fluorimetry. In a few lines:
(§1)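 Differential scanning fluorimetry on GSK3β, reported as thermal stabilization ΔT in °C. Compounds were tested at 2.5 mM by default; the growth-vector analogue set was run at 1.25 mM for ranking.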
Target sequence in this assay (P49841 whole entry, looked up): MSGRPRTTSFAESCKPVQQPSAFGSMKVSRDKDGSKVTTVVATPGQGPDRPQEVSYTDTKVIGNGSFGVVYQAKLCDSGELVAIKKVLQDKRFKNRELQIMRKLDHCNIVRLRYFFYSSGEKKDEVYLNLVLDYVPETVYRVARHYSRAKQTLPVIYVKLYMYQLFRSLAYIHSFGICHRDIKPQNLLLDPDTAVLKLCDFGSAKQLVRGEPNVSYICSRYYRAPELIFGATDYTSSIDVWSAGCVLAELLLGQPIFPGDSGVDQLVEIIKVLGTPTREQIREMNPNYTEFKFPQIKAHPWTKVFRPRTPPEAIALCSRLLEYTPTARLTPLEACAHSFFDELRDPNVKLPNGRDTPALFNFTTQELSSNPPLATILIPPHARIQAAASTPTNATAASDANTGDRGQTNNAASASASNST
Background: Differential scanning fluorimetry follows unfolding on heating by fluorescence.

Experiment [2] has as its target T1, Glycogen synthase kinase-3 beta. Description: Inhibition of recombinant full-length N-terminal GST tagged human GSK-3 beta expressed in baculovirus infected Sf9 insect cells at 1 mM using GSM as substrate after 5 mins by ADP-Glo luminescence assay. In a few lines: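 Single-point ADP-Glo biochemical inhibition of GSK3β with compound at 1 mM, used to rank analogues alongside DSF.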
Target sequence in this assay (P49841 whole entry, looked up): as above

Experiment [3] has the same target. Nature of the experiment: Binding affinity to GSK-3 beta (unknown origin) assessed as thermal shift at 1.25 mM by differential scanning fluorimetry. The procedure, abridged: as §1
Target sequence in this assay (P49841 whole entry, looked up): as above
Experiment [4] has the same target. Nature of the experiment: Inhibition of recombinant full-length N-terminal GST tagged human GSK-3 beta expressed in baculovirus infected Sf9 insect cells using GSM as substrate after 5 mins by ADP-Glo luminescence assay. A general note: ADP-Glo turns the ADP formed in a reaction into a luminescent signal.
Target sequence in this assay (P49841 whole entry): as the sequence (P49841 whole entry, looked up) above
The target is the same in experiment [5]. Nature of the experiment: Binding affinity to GSK-3 beta (unknown origin) after 30 mins by isothermal titration calorimetry. In general terms: Isothermal titration calorimetry measures the heat released or taken up as one component is titrated into another.
Target sequence in this assay (P49841 whole entry): as the sequence (P49841 whole entry, looked up) above
The species named for a further experiment is Homo sapiens. Nature of the experiment: Selectivity ratio of IC50 for CDK5 (unknown origin) to IC50 for GSK-3 beta (unknown origin).
Experiment [6] concerns the target T1, Glycogen synthase kinase-3 beta. Nature of the experiment: Binding affinity to GSK-3 beta (unknown origin) by WaterLOGSY NMR analysis.
Target sequence in this assay (P49841 whole entry, looked up): as above
For experiment [7] the target is unchanged. Description: Binding affinity to GSK-3 beta (unknown origin) by STD NMR analysis.
Target sequence in this assay (P49841 whole entry, looked up): as above

SMILES strings stand for the structures. Calls of active or inactive are those of the source. The rule behind the calls is not given here.

For orientation: inhibition means the percentage by which the read-out fell short of the control. On to `C[C@@H]1Nc2ccccc2NC1=O`, for which the deltaT in experiment [1] is 0 °C. Also, the inhibition in experiment [2] worked out at 9%.

As for `O=C1Nc2ncccc2N[C@H]1Cc1ccc(O)cc1`, the deltaT in experiment [3] is 2.1 °C. For the same compound, the inhibition in experiment [2] was 78%.

Consider `O=C1Nc2ncccc2N[C@@H]1Cc1ccc(O)cc1`, for which the deltaT in experiment [3] is 2.9 °C. Further, the inhibition in experiment [2] was found to be 88%.

Turning to `O=C1Nc2ncccc2N[C@H]1CO`, the deltaT in experiment [1] is 0.5 °C.

The IC50 is the point on the concentration scale where inhibition reaches its midpoint. Turning to `O=C1Nc2ncccc2N[C@H]1Cc1c[nH]c2ccccc12`, the IC50 in experiment [4] came out at 322 µM. The deltaT in experiment [3] came to 1.7 °C. Moreover, the inhibition in experiment [2] turned out to be 76%.

Consider `O=C1Nc2ncccc2N[C@@H]1Cc1ccccc1`, for which the deltaT in experiment [3] was found to be 1.6 °C. Moreover, the inhibition in experiment [2] was 63%.

Consider `C[C@H]1Nc2ncccc2NC1=O`, for which the deltaT in experiment [1] came out at 1.4 °C. For the same compound, in experiment [2], the inhibition amounted to 66%.

Regarding `O=C1Nc2ncccc2N2C[C@H](O)C[C@@H]12`, the deltaT in experiment [1] came to 0.8 °C.

Consider `C[C@@H]1Nc2ncccc2NC1=O`, for which the deltaT in experiment [1] is 1 °C. For the same compound, in experiment [2], the inhibition is 63%.

As to `CC1(C)Nc2cccnc2NC1=O`, in experiment [1], the deltaT is 0.7 °C. Further, the inhibition in experiment [2] came out at 26%.

With `C[C@H]1Nc2cnccc2NC1=O`, in experiment [1], the deltaT amounted to 0.5 °C. For the same compound, in experiment [2], the inhibition worked out at 25%.

As to `C[C@@H]1Nc2ccncc2NC1=O`, the deltaT in experiment [1] turned out to be 1.4 °C. In addition, the inhibition in experiment [2] was determined as 69%.

As to `C[C@@H]1Nc2cnccc2NC1=O`, the deltaT in experiment [1] is 0.5 °C. For the same compound, the inhibition in experiment [2] worked out at 29%.

On to `C[C@@H]1Nc2cccnc2NC1=O`, for which the figures for the deltaT in experiment [3] and in experiment [1] were 0 °C and 0.5 °C, respectively. For the same compound, the inhibition in experiment [2] worked out at 19%.

By Kd is commonly meant the concentration at which binding is half-saturated. Take `O=C1Nc2ncccc2N[C@@H]1Cc1c[nH]c2ccccc12`: in experiment [5], the Kd came to 9 µM. In addition, the IC50 in experiment [4] amounted to 18 µM. The deltaT in experiment [3] worked out at 4.5 °C. In experiment [2], the inhibition is 94%. Further, in the experiment filed under Homo sapiens, the Ratio IC50 was 50.

With `Cc1nc2cccnc2[nH]c1=O`, the deltaT in experiment [3] came to 0.5 °C. Also, the inhibition in experiment [2] was 35%.

Consider `C[C@H]1Nc2ccccc2NC1=O`, for which the deltaT in experiment [1] is 0 °C. The inhibition in experiment [2] came out at 12%.

With `O=C1Nc2ncccc2N[C@H]1Cc1ccccc1`, the deltaT in experiment [3] came out at 0 °C. Further, the inhibition in experiment [2] is 55%.

Take `CC(C)[C@H]1Nc2cccnc2NC1=O`: the deltaT stood at 1.6 °C in experiment [3] and 2.3 °C in experiment [1]. The inhibition in experiment [2] is 57%.

For `C[C@H]1Nc2cccnc2N(C)C1=O`, the deltaT in experiment [1] is 0 °C. In addition, the inhibition in experiment [2] is 19%.

As for `CC(C)[C@@H]1Nc2cccnc2NC1=O`, in experiment [3], the deltaT came out at 0 °C. For the same compound, the inhibition in experiment [2] worked out at 25%.

In experiment [5], `C[C@H]1Nc2cccnc2NC1=O` returned a Kd of 600 µM. The deltaT stood at 1 °C in experiment [3] and 1.7 °C in experiment [1]. Besides, the outcome in experiment [6] and in experiment [7] was Active. In addition, the inhibition in experiment [2] was 46%.

Consider `C[C@@H]1CNc2ncccc2N1`, for which, in experiment [1], the deltaT is 0 °C. Also, in experiment [2], the inhibition came out at 17%.

On to `C[C@H]1Nc2ccncc2NC1=O`, for which the deltaT in experiment [1] amounted to 1.6 °C. Also, in experiment [2], the inhibition was found to be 61%.
